According to ChEMBL document CHEMBL2040770, “Finger loop inhibitors of the HCV NS5b polymerase. Part II. Optimization of tetracyclic indole-based macrocycle leading to the discovery of TMC647055” (Bioorg Med Chem Lett, 2012):
pEC50: −log10 of the molar value.

Key:
[1] = Oral bioavailability in Sprague-Dawley rat at 10 mg/kg; assay type: ADME, organism-based; settings: in vivo
Summary of the method: (§1)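 Male Sprague–Dawley rats (n = 3) given a single iv dose of 2 mg/kg in PEG400/saline 70:30 and a single oral dose of 10 mg/kg in PEG400/2% vitamin E-TPGS. Plasma kinetics were followed to give plasma clearance, Cmax and oral bioavailability.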

[2] = Ratio of drug uptake in Sprague-Dawley rat liver to plasma at 10 mg/kg, po measured after 7 hrs; assay type: ADME, organism-based; set-up: dose 10 mg/kg, route oral
Summary of the method: (§2)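 Male Sprague–Dawley rats (n = 3) received a single oral dose of 10 mg/kg in PEG400/2% vitamin E-TPGS. Liver concentration was measured 7 h post-dosing, and the liver/plasma concentration ratio was taken at that same 7 h time point.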

[3] = Drug uptake in Sprague-Dawley rat liver at 10 mg/kg, po measured after 7 hrs; assay type: ADME, organism-based; set-up: dose 10 mg/kg, route oral; settings: read-out: Drug uptake; summary of the method: as §2
[4] = Clearance in Sprague-Dawley rat at 2 mg/kg, iv and 10 mg/kg, po; assay type: ADME, organism-based; settings: in vivo; summary of the method: as §1
Hepatitis C virus = assay: Antiviral activity against Hepatitic C virus genotype 1b clone ET infected in human Huh7 replicon cells after 72 hrs by luciferase reporter gene assay; assay type: functional, organism-based, Hepacivirus hominis; settings: Huh-7, 72 h
[5] = Metabolic stability in rat liver microsomes assessed as compound metabolized at 5 uM after 15 mins; assay type: ADME, Microsome; settings: read-out: Drug metabolism
Summary of the method: (§3)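 Rat or human liver microsomes incubated with compound at 5 µM for 15 min. Stability is given as % of compound metabolized.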

[6] = Metabolic stability in human liver microsomes assessed as compound metabolized at 5 uM after 15 mins; assay type: ADME, Microsome; settings: read-out: Drug metabolism; summary of the method: as §3
[7] = Selectivity index, ratio of CC50 for human Huh7 cells to EC50 for Hepatitic C virus genotype 1b clone ET; assay type: toxicity, cell-based, Huh-7; settings: read-out: Ratio CC50/EC50
Summary of the method: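 Selectivity index computed in Huh-7 cells as CC50/EC50.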

[8] = Cmax in Sprague-Dawley rat at 10 mg/kg, po; assay type: ADME, organism-based; set-up: dose 10 mg/kg, route oral; settings: in vivo; summary of the method: as §1
[9] = Oral bioavailability in dog at 10 mg/kg; assay type: ADME, organism-based, Canis lupus familiaris; settings: in vivo
[10] = Plasma clearance in dog at 10 mg/kg, po; assay type: ADME, organism-based, Canis lupus familiaris; set-up: dose 10 mg/kg, route oral
Canis familiaris = assay: Volume of distribution at steady state in dog at 10 mg/kg, po; assay type: ADME, organism-based, Canis lupus familiaris; set-up: dose 10 mg/kg, route oral; settings: in vivo
[11] = Cmax in dog at 10 mg/kg, po; assay type: ADME, organism-based, Canis lupus familiaris; set-up: dose 10 mg/kg, route oral; settings: in vivo
Summary of the method: (§4)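 Dogs given a single oral dose of 10 mg/kg. Peak plasma concentration and plasma AUC extrapolated to infinity were determined, reported in µM and µM h.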

[12] = AUC (0 to infinity) in dog at 10 mg/kg, po; assay type: ADME, organism-based, Canis lupus familiaris; set-up: time infinity, dose 10 mg/kg, route oral; settings: plasma; summary of the method: as §4
[13] = Inhibition of cytochrome P450; assay type: ADME
Rattus norvegicus = species on record: Rattus norvegicus; assay: Drug metabolism in Sprague-Dawley rat assessed as reactive acyl glucuronides formation; assay type: ADME, organism-based; settings: in vivo

bioavailability [1]	Kp at 7 h [2]	concentration at 7 h [3]	clearance [4]	SMILES	pEC50 (Hepatitis C virus)	metabolised at 0.25 h, 5 µM [5]	metabolised at 0.25 h, 5 µM [6]	selectivity ratio [7]	other results
21%	64	1720 ng/mL	128 mL/min/kg	CN1CCOCCN(C)S(=O)(=O)NC(=O)c2ccc3c(C4CCCCC4)c(n(C)c3c2)-c2ccccc2OCC1=O	6.72	–	–	–	–
–	–	–	–	COc1ccc2c(c1)C=C1Cn3c-2c(C2CCCCC2)c2ccc(cc23)C(=O)NS(=O)(=O)N(C)CCCCCCN(C)C1=O	6.80	46%	99%	150	–
76%	23	5000 ng/mL	40 mL/min/kg	COc1ccc2c(c1)C=C1Cn3c-2c(C2CCCCC2)c2ccc(cc23)C(=O)NS(=O)(=O)N(C)CCCCN(C)C1=O	7.09	26%	56%	> 330	Cmax [8]: 800 ng/mL
–	–	–	–	COc1ccc2c(c1)C=C1Cn3c-2c(C2CCCCC2)c2ccc(cc23)C(=O)NS(=O)(=O)N(C)CCCN(C)C1=O	6.17	28%	18%	72	–
–	–	–	–	COc1ccc2c(c1)C=C1Cn3c-2c(C2CCCCC2)c2ccc(cc23)C(=O)NS(=O)(=O)NCCN(C)CCNC1=O	6.33	23%	7%	> 68	–
–	–	–	–	COc1ccc2c(c1)C=C1Cn3c-2c(C2CCCCC2)c2ccc(cc23)C(=O)NS(=O)(=O)N(C)CCN(C)CCNC1=O	6.26	–	–	> 58	–
–	–	–	–	COc1ccc2c(c1)C=C1Cn3c-2c(C2CCCCC2)c2ccc(cc23)C(=O)NS(=O)(=O)N2CCN(CCNC1=O)CC2	6.07	16%	10%	> 40	–
–	–	–	–	CN1CCOCCN(C)S(=O)(=O)NC(=O)c2ccc3c(C4CCCCC4)c4n(c3c2)CC(=Cc2cc(Cl)ccc2-4)C1=O	6.55	22%	16%	150	–
–	–	–	–	CN1CCCCN(C)S(=O)(=O)NC(=O)c2ccc3c(C4CCCCC4)c4n(c3c2)CC(=Cc2ccc(Cl)cc2-4)C1=O	4.84	30%	29%	> 2	–
–	–	–	–	COc1ccc2c(c1)C=C1Cn3c-2c(C2CCCCC2)c2ccc(cc23)C(=O)NS(=O)(=O)N(C)CCCCNC1=O	6.04	13%	20%	> 40	–
–	–	–	–	COc1ccc2c(c1)C=C1Cn3c-2c(C2CCCCC2)c2ccc(cc23)C(=O)NS(=O)(=O)NCCCCN(C)C1=O	6.26	25%	27%	> 58	–
–	–	–	–	COc1ccc2c(c1)C=C1Cn3c-2c(C2CCCCC2)c2ccc(cc23)C(=O)NS(=O)(=O)N(C(C)C)CCCCN(C)C1=O	6.48	12%	80%	> 100	–
51%	38	3200 ng/mL	86.7 mL/min/kg	COc1ccc2c(c1)C1C[C@]13Cn1c-2c(C2CCCCC2)c2ccc(cc21)C(=O)NS(=O)(=O)N(C)CCOCCN(C)C3=O (stereo not given in full)	7.40	72%	95%	–	–
–	–	–	–	COc1ccc2c(c1)C1C[C@@]13Cn1c-2c(C2CCCCC2)c2ccc(cc21)C(=O)NS(=O)(=O)N(C)CCOCCN(C)C3=O (stereo not given in full)	6.10	–	–	–	–
15%	22	898 ng/mL	53.3 mL/min/kg	COc1ccc2c(c1)C[C@@H]1Cn3c-2c(C2CCCCC2)c2ccc(cc23)C(=O)NS(=O)(=O)N(C)CCOCCN(C)C1=O	–	42%	63%	–	–
–	–	–	–	CCN(CC)C1CCN(C(=O)Cn2c(-c3ccc(Cl)cc3)c(C3CCCCC3)c3ccc(C(=O)O)cc32)CC1	6.90	–	–	–	–
> 66%	46	7800 ng/mL	53.3 mL/min/kg	COc1ccc2c(c1)C=C1Cn3c-2c(C2CCCCC2)c2ccc(cc23)C(=O)NS(=O)(=O)N(C)CCOCCN(C)C1=O [TMC-647055]	7.09	30%	35%	> 300	bioavailability [9]: 87%; CL/F [10]: 9 mL/min/kg; Vdss (Canis familiaris): 0.32 L/kg; Cmax [11]: 10.2 µM; Cmax [8]: 440 ng/mL; AUC(0-inf) [12]: 25.8 µM·h; inhibition (INH) [13]: Not Active; Drug metabolism (Rattus norvegicus): Not Active

SMILES	bioavailability [1]	Kp at 7 h [2]	concentration at 7 h [3]	clearance [4]	pEC50 (Hepatitis C virus)	metabolised at 0.25 h, 5 µM [5]	metabolised at 0.25 h, 5 µM [6]	selectivity ratio [7]	other results
COc1ccc2c(c1)C=C1Cn3c-2c(C2CCCCC2)c2ccc(cc23)C(=O)NS(=O)(=O)N(C)CCCCCNC1=O	6%	341	6320 ng/mL	70 mL/min/kg	6.89	27%	32%	> 400	Cmax [8]: 30 ng/mL
CN1CCOCCN(C)S(=O)(=O)NC(=O)c2ccc3c(C4CCCCC4)c4n(c3c2)CC(=Cc2cc(F)ccc2-4)C1=O	52%	62	6560 ng/mL	61.7 mL/min/kg	7.14	37%	38%	> 250	Cmax [8]: 272 ng/mL
COc1ccc2c(c1)C=C1Cn3c-2c(C2CCCCC2)c2ccc(cc23)C(=O)NS(=O)(=O)N(C)CCN2CCN(CC2)C1=O	3%	108	299 ng/mL	157 mL/min/kg	6.74	17%	26%	> 170	Cmax [8]: 6 ng/mL
